This is a sample that favours compounds with a hit; in the whole collection about 3.5% have one here.
MrgX1 allo act: human MrgX1 positive allosteric modulation, primary screen; MrgX1-HEK293, Fluo-4 calcium flux, FDSS; hits give high values; 310,000 tested, 0.63% active; Q96LB2; B-score at 10 µM; AID 588675;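 active means plate-corrected calcium response at least 3 library SD above typical, normal starting fluorescence, not activating the receptor alone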;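 further: compound read alongside a low EC10 to EC30 dose of BAM8-22 agonist; peak minus trough fluorescence over baseline measured at the second addition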
Target sequence (Q96LB2 whole entry, looked up): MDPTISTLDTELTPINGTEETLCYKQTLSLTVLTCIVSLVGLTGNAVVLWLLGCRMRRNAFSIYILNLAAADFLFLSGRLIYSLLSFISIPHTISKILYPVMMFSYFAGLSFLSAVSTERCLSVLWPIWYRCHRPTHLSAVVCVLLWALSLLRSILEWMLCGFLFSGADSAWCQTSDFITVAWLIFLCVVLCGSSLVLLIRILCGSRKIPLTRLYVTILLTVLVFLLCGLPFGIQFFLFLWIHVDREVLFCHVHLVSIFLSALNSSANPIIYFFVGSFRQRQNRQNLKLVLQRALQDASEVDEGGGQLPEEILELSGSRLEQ
RGS4 act: RGS4 potentiation or activation; 310,000 tested, 0.92% active; AID 463111; HEK293 M3R/inducible RGS4, carbachol calcium flux Fluo4; hits give low values; B-score at 10 µM;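 active means B-score of the integrated calcium signal more than 4 SD below the library mean, with starting fluorescence not abnormally high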;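 further: negative B-score means reduced calcium response which marks RGS4 activation or potentiation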
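Assay system: HEK293 FlpIn-TREx cells, stable M3R, doxycycline-inducible RGS4 / Probe or stimulus: carbachol, ECmax concentration / Times: overnight RGS4 induction, 30 min dye load 37 °C, 20 min compound RT / Signal: kinetic calcium fluorescence imaging with Fluo4-AM dye, 2 µM / Measure: Agonist-evoked peak-minus-minimum fluorescence over baseline, integrated ratio, B score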
MrgX1 antag: blocks BAM8-22 activation of human MrgX1 receptor. B-score at 10 µM. 310,000 tested, 1.3% active. Q96LB2. MRGX1-HEK293 calcium flux, Fluo-4, BAM8-22 antagonism; hits give low values. AID 588676;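 active means calcium-response B-score plate-corrected more than 3 library SD below zero, starting fluorescence within 5 deviations, no agonist response on first addition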;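 further: peak minus trough fluorescence over baseline after final BAM8-22 challenge near maximal dose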
MrgX1 ag: agonists of human MrgX1 receptor. Q96LB2. MrgX1-HEK293 cells, Fluo-4 calcium fluorescence, agonist mode; hits give high values. AID 588627. 310,000 tested, 0.44% active. B-score at 10 µM;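 active means calcium response B-score plate-corrected fluorescence ratio at least 3 library SD, with starting fluorescence B-score inside 5 SD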
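Assay system: MrgX1-expressing HEK293 cells / Amount: fifteen thousand cells per well / Doses: test compound in the initial addition of three / Timing: cells plated overnight, dye loaded 0.5 h 37 °C, 0.5 h room temperature / Technique: kinetic calcium dye fluorescence, Fluo-4 NW / Control set: positive and negative controls per plate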
RGS4 block: inhibitors of human RGS4. HEK293 M3R/RGS4 inducible, Fluo-4 calcium flux; hits give high values; triggered by carbachol at its EC20. B-score at 10 µM. 310,000 tested, 0.45% active;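 active means B-score, a plate-corrected calcium signal, over three deviations above library mean, with baseline fluorescence within five deviations of library mean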;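 further: RGS4 expression induced by doxycycline in cells with stable M3 receptor; B-score is computed from the integrated fluorescence ratio over baseline after carbachol; higher B-score means a larger calcium signal and so more RGS4 inhibition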
Target sequence (P49798 whole entry, looked up): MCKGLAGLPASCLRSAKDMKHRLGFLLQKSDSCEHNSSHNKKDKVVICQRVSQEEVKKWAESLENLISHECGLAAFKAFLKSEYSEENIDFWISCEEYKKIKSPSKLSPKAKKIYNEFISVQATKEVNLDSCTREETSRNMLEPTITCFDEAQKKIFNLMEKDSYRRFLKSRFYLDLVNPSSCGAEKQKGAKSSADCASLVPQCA
Numbers without * were called inactive; i = inactive; · = not tested or not shown.

SMILES | MrgX1 allo act | RGS4 act | MrgX1 antag | MrgX1 ag | RGS4 block
COc1ccc(C(=O)COC(=O)CCNS(=O)(=O)c2ccccc2)c(OC)c1 | i | i | i | i | i
CN(Cc1ccc(F)cc1)C(=O)c1sccc1-c1ccccc1 | i | -7.2* | i | i | i
Cc1nc2nc(-c3cccs3)[nH]c2cc1Br | i | i | i | i | i
COCc1ccc(CN2CCC(C(=O)Nc3cccc(-c4cccc(Cl)c4)c3)CC2)o1 | i | -8.1* | i | i | i
Cc1ccc(C(=O)Nc2ccccc2Oc2ccccc2)o1 | i | i | -4.5* | i | i
COc1ccc(CCNC(=O)C2CCC(=O)N(CC3CCCCC3)C2)cc1 (stereo not given) | · | -7.1* | · | · | i
O=C(N/N=C/c1ccc(O)cc1)c1[nH]c2ccc(Br)cc2c1-c1ccccc1 | i | i | i | i | i
Cc1cc(OCc2cc(C(=O)N3CCC(Oc4cccnc4)CC3)no2)cc(C)c1Cl | i | -7* | i | i | i
O=C(NN1C(=O)C2C(c3ccccc3)C=CC(c3ccccc3)C2C1=O)c1ccncc1 (stereo not given) | i | i | i | 28* | i
CC(C)(C)C(=O)NCCCc1nc2ccccc2n1CCCOc1ccc(Cl)cc1 | i | i | -5.1* | i | i
C=C(C)CNC(=S)N/N=C(\C)c1ccc(Cl)s1 | i | i | -6.1* | i | i
CCn1c(-c2ccccc2Cl)nn(CC(=O)NCCc2ccccc2)c1=S | 12* | i | i | i | i
O=C(/C(=C/c1ccccc1)c1ccccc1)N1CCCCC1 | i | i | i | i | i
O=C(COC(=O)Cc1cccs1)Nc1ccc(OC(F)(F)F)cc1 | i | i | i | i | i
Cc1ncc([N+](=O)[O-])n1CC(=O)Nc1ccc(F)c(Cl)c1 | i | i | i | i | i
C=C(C)C(=O)Nc1ccc(OC(F)(F)C(F)F)c(NC(=O)C(=C)C)c1 | i | i | i | i | i
COc1cccc(OCc2cc(C(=O)N3CCN(c4ccccc4OC)CC3)no2)c1 | i | i | i | i | i
CCCCCOc1ccc(OC(=O)c2ccncc2)cc1 | i | i | i | i | i
c1ccc(Sc2ccccn2)cc1 | i | i | i | i | i
CCCC(=O)NC(=S)Nc1ccccc1N1CCOCC1 | i | i | -7.7* | i | i
CC(C)(C)C(=O)C(Cl)C(=O)Nc1ccccc1 (stereo not given) | i | i | i | i | 45*
CC(C)C(=O)N1CCN(c2ccccc2NC(=S)NC(=O)Cc2ccccc2)CC1 | i | i | i | i | i
CN1CCN(C2=Cc3ccccc3Sc3cc(F)c(Cl)cc32)CC1 | i | -10* | i | i | i
N#Cc1ccc(-c2nc3cc(Cl)ccc3c(=O)n2O)cc1 | i | i | i | i | i
OCCNc1c2ccccc2nc2c(F)c(F)c(F)c(F)c12 | i | i | -8* | i | i
SMILES | MrgX1 allo act | RGS4 act | MrgX1 antag | MrgX1 ag | RGS4 block
CC(=O)N1CCCN(Cc2cn(-c3ccc(C)cc3)nc2-c2ccc(F)cc2)CC1 | i | i | i | i | i
CC1CCCC(C)N1C(=O)COC(=O)Cc1ccc(Cl)cc1 (stereo not given) | i | i | i | i | i
N/C(=N\OC(=O)COc1ccc(Br)cc1)c1ccncc1 | i | i | -6* | i | i
COc1ccc(/C=C/C(=O)Nc2sc3c(c2C(=O)NCc2cccnc2)CCCC3)cc1 | i | -8.7* | i | i | i
COc1ccc(O)c(/C=N/Nc2nc(Nc3ccccc3)nc(-n3nc(C)cc3C)n2)c1 | i | -8.5* | i | i | i
Cc1ccc(N(C(=O)Cc2cccs2)C(C(=O)NC2CCCCC2)c2ccccn2)cc1C (stereo not given) | 10* | i | i | i | i
CCCCCN1C(=O)/C(=C/c2c(N3CCc4ccccc4C3)nc3ccccn3c2=O)SC1=S | i | i | -8.7* | i | i
COc1cc(/C=N/NC(N)=O)ccc1OC(=O)c1cccs1 | 9.5* | i | i | i | i
Cc1[nH]n(-c2ccccc2)c(=O)c1/C=N/c1nn[nH]n1 | i | i | i | i | i
CN(C)c1ccc(N=Cc2ccco2)cc1 | i | · | i | i | ·
Cc1ccc(S(=O)(=O)N2CCCCCC2)cc1C(=O)NCc1ccccn1 | i | i | i | i | i
CCOc1ccccc1NC(=O)C(Sc1ccccc1)c1ccccc1 (stereo not given) | i | -7.3* | -5* | i | i
CCc1ccc([C@@H]2CC=C(C(=O)O)CN2S(=O)(=O)c2ccc(C)cc2)cc1 | i | · | i | i | ·
CC(C[N+](C)(C)C)OC(=O)C1(c2ccccc2)CCCC1 (stereo not given) | i | -10* | i | i | i
Cc1n[nH]c(C)c1S(=O)(=O)N1CCN(c2ccccn2)CC1 | i | i | i | i | i
Cc1cccc(C(=O)N2CCN=C2SCc2ccc([N+](=O)[O-])cc2)c1 | i | -8.6* | i | i | i
COc1ccc(C(=O)N/N=C(/C)c2cccc(NC(=O)c3ccncc3)c2)cc1OC | i | -7* | i | i | i
Cn1c2ccccc2c2cc(/C=N/NC(=O)c3ccc(O)cc3O)ccc21 | i | i | i | i | i
CCOC(=O)CSc1ccc(C(=O)NCCCN2CCOCC2)cc1[N+](=O)[O-] | i | -8.2* | i | i | i
CCCCc1nn2c(N)c(/C=C3\C=Nc4ccccc43)c(=O)nc2s1 | i | i | i | i | i
CCCCn1c(=O)nc2n(-c3ccccc3C)c3ccccc3cc-2c1=O | i | -7.6* | i | i | i
Cc1noc(C)c1CSCC(=O)N(CC(C)C)c1c(N)n(Cc2ccccc2)c(=O)[nH]c1=O | i | i | i | i | i
Cc1ccc2c(c1)N(C)/C(=C/c1cccc[n+]1CCO)S2 | i | -7.3* | i | i | i
C=CCNc1nc(Nc2ccc(-c3nc4ccccc4o3)cc2)nc(N2CCOCC2)n1 | i | -7.1* | i | i | i

Source: PubChem
